CHRM4 antagonist = antagonists of human muscarinic M4 receptor (CHRM4); P08173; CHO-hM4 cells, ACh EC80, Fluo-8 calcium fluorescence; inhibition, % at 3 µM; 360,000 compounds, 0.73% hits; AID 624125;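 active means inhibition above its plate's cutoff, the mean inhibition of sample wells plus 3 SD, cut at about 27% in these data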;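 further: 0% = acetylcholine EC80 with DMSO and 100% = DMSO without agonist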
M4 PAM = positive allosteric modulators of human muscarinic M4 receptor; CHO-K1 hM4/Gqi5, Fluo-8 calcium fluorescence, ACh EC20; 0% = ACh EC20, 100% = maximal ACh; activation, % at 3 µM; AID 624126; 360,000 compounds, 0.4% hits; P08173;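 active means activation above its plate's cutoff, the mean activation of sample wells plus 3 SD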
CHRM5 PAM = potentiates acetylcholine response at human M5 receptor; P08912; 360,000 compounds, 0.3% hits; AID 624038; CHO-K1 hM5, Fluo-8 calcium, ACh EC20 PAM; 0% = ACh EC20, 100% = ACh EC100; activation, % at 3 µM;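 active means activation above the run cutoff, the mean activation of all test compounds plus 3 SD, cut at about 18% in these data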
Target sequence (P08912 whole entry, looked up): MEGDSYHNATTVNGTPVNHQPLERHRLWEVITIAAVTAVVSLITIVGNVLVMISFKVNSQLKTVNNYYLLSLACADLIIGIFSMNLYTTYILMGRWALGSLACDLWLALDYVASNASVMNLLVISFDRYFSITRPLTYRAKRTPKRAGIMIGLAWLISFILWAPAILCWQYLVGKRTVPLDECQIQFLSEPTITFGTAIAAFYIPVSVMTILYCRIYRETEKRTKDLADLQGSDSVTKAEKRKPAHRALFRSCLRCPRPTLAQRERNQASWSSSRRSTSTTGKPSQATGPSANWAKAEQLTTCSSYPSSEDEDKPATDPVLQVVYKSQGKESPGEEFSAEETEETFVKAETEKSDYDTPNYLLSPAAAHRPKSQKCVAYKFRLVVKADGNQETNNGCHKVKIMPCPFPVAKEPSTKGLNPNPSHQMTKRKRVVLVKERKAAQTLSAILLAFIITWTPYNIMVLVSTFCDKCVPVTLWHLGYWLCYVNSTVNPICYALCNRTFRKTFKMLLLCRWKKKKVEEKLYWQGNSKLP
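System: CHO-K1 hM5 cells. Reagent: acetylcholine, EC20 level. Compound dosing: single dose, 3 µM nominal final test concentration. Timing: Post-acetylcholine fluorescence recording 140 s. Detection: Fluo-8 calcium fluorescence. Read-out: % activation, ACh-normalized. Benchmarks: ACh EC20 and EC100 wells. Repeats: singlicate, one well per test compound.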
CHRM4 agonist = CHRM4 agonism in calcium assay; P08173; CHO-K1 hM4/Gqi5, Fluo-8 calcium fluorescence; vehicle 0%, full acetylcholine response 100%; activation, % at 3 µM; 360,000 compounds, 0.14% hits;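 active means activation above the run mean over all test wells plus 3 SD, cut at about 32% in these data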;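 further: peak over basal fluorescence ratio per well then scaled between controls; 0% = DMSO wells and 100% = acetylcholine at EC100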
M5 ag = CHRM5 agonism in calcium assay; P08912; CHO-K1 hM5 cells, Fluo-8 calcium fluorescence; 0% DMSO wells, 100% maximal acetylcholine response; activation, % at 3 µM; 360,000 compounds, 0.19% hits; AID 624037;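 active means activation above the run's mean over test compounds plus 3 SD, cut at about 23% in these data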;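 further: signal is peak over basal fluorescence ratio across the kinetic read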
CHRM5 antagonist = blocks acetylcholine activation of human M5 receptor. CHO-hM5 cells, Fluo-8 calcium fluorescence, ACh EC80. AID 624040. 360,000 compounds, 0.59% hits. inhibition, % at 3 µM;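 active means inhibition above a per-plate cutoff, the mean of that plate's test compounds plus 3 SD, cut at about 27% in these data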;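 further: 0% = acetylcholine EC80 with DMSO and 100% = DMSO without agonist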
* = called active by the depositor. This is a sample that favours compounds with a hit; in the whole collection about 1.8% have one here.

SMILES	CHRM4 antagonist	M4 PAM	CHRM5 PAM	CHRM4 agonist	M5 ag	CHRM5 antagonist
C[C@]12CCC(=O)C=C1CCC1C2CC[C@@]2(C)C1CCC21OCCO1 (some centres undefined)	-1	1	-5	2	6	-6
COc1cccc(CNC(=O)C(C)n2ccc3cc(S(=O)(=O)N4CCCCCC4)ccc32)c1 (centres undefined)	4	-11	-3	3	-1	4
O=C(Nc1cccc(-c2cccc(Cl)c2)c1)C1CCN(Cc2nccs2)CC1	1	-6	-4	11	0	3
COc1cc(/C=N/N2C(=O)C3C4c5ccccc5C(c5ccccc54)C3C2=O)ccc1O (centres undefined)	-7	17	33*	-1	2	19
O=S(=O)(c1ccccc1)N1N=C(c2cccs2)CC1c1ccc(Br)cc1 (centres undefined)	-8	21*	-2	0	-1	-7
Cc1ccc2oc(C(=O)NCc3ccccc3)cc(=O)c2c1	-20	-1	-4	6	2	9
CC[C@]12c3[nH]c4ccc(Cl)cc4c3CCN1C(=O)[C@@H](CC(=O)NCc1ccc(OC)c(OC)c1)C[C@@H]2C(=O)N1CCN(C(=O)C2CC2)CC1	3	-7	2	1	-1	-2
NC(=O)c1ccccc1N/C=C/C(=O)c1ccc(F)cc1	-19	2	2	2	-7	-5
COC(=O)N(C)C[C@@H]1OCc2cn(nn2)CCCC(=O)N([C@@H](C)CO)C[C@H]1C	1	0	0	1	1	4
Cc1ncc(CN2CCC(C(=O)Nc3cccc(-c4cscn4)c3)CC2)cn1	-12	-3	-1	4	-5	-13
COc1ccc2c(c1)c1c3n2CCN(C)C3=NCC1	-6	15*	7	1	1	-2
COc1ccc(S(=O)(=O)Nc2nc3c(s2)CCCC3)cc1	-7	12	20*	4	6	-4
Cc1ccc(C(=O)Sc2cccccc2=O)cc1	57*	-8	-7	8	3	42*
O=C(c1cc(C2CC2)nn1-c1ccccc1)N1CCN(c2ccccn2)CC1	-12	10	-10	5	-4	0
COc1ccc(NC(=O)CN(C)C2=NS(=O)(=O)c3ccccc32)cc1Cl	-11	10	-2	1	-2	16
Cc1nc(CN2CCN(Cc3nc(C(c4ccccc4)c4ccccc4)no3)CC2)cs1	26	-19	-15	1	-10	34*
Cc1ccc(-n2cccc2/C=C2/C(=N)N3C(=NC2=O)SN=C3S(C)(=O)=O)cc1Cl	31*	16	19*	2	2	28*
CC(C)(O)C#Cc1ccc(CN2CCN(C3CCCCC3)C(CCO)C2)s1 (centres undefined)	27*	-22	4	0	-8	-2
Cc1cccc(C)c1NC(=O)C1(C)CN(S(C)(=O)=O)CC(=O)N1CC(F)(F)F (centres undefined)	3	8	-3	2	0	4
Cc1ccc(NC(=O)c2ccc(-n3cncn3)c([N+](=O)[O-])c2)cc1	1	0	-4	5	1	4
CC(=O)Nc1ccc(C(=O)COC(=O)c2cccs2)c(F)c1	-21	7	-5	4	3	-1
Cc1ccc(NC(=S)NCCc2ccccc2)c(C)c1	8	-4	3	-1	-7	-2
CCOC(CNC(=O)c1ccc2c(c1)ncn2-c1cccc(F)c1)OCC	4	-4	-11	1	-1	28*
CCOC(=O)CC1(CCc2ccccc2)Oc2ccccc2N1S(=O)(=O)c1ccc(C)cc1 (centres undefined)	-8	12	-4	3	1	-12
O=S(=O)(c1ccccc1F)N1CCN(CCc2ccccc2)CC1	101*	-18	-4	-2	-3	-4
SMILES	CHRM4 antagonist	M4 PAM	CHRM5 PAM	CHRM4 agonist	M5 ag	CHRM5 antagonist
CC(=O)Nc1c(O)nc(SCC(=O)Nc2cccc(C)c2)[nH]c1=O	-3	42*	1	2	4	1
CCOC(=O)C1(Cc2ccccc2)CCN(Cc2cn(CC(=O)OC)c3ccccc23)CC1	-12	20*	3	4	-5	-1
CCCOc1ccc(C(C(=O)OCCN(CC)CC)c2ccccc2)cc1 (centres undefined)	18	-14	-15	6	-10	55*
Cc1cc(C)n(S(=O)(=O)c2ccc(C(C)(C)C)cc2)n1	29*	-29	-22	1	-11	-5
CCOC(=O)/C(=C\C=C1/Sc2ccccc2N1CC)C(C)=O	4	-29	-15	52*	36*	10
Nc1ccn(CCCN2CCN(C(=O)C3CC3)CC2)c(=O)n1	-13	3	8	1	1	-6
COc1cc([N+](=O)[O-])ccc1NC(=O)NCC1CCN(Cc2ccc(Cl)cc2)CC1	32*	-20	-23	29	-5	17
CCOC(=O)c1ccc(NC(=O)CSc2nnc(-c3cccs3)n2CC)cc1	-2	12	-2	1	3	1
O=C(Nc1ccccc1C(=O)O)c1ccc(Br)o1	-7	-5	-2	-1	2	-6
CCn1ccnc1CN(C)C(=O)c1ccc(OC2CCN(CCc3ccccc3)CC2)cc1	43*	-12	-16	1	-11	47*
COc1ccc(Br)c(C=O)c1OS(=O)(=O)c1ccc(C)cc1	-4	-1	-1	7	4	3
